Consider twelve molecules from ChEMBL document CHEMBL4196151, “Anti-inflammatory Potential of Flavonoids from the Aerial Parts of Corispermum marschallii” (J Nat Prod, 2018).

Data set [1] relates to Neutrophil. In words: Cytotoxicity against LPS-stimulated human neutrophils assessed as reduction in cell viability up to 50 uM incubated for 1 hr followed by LPS stimulation by propidium iodide staining based method. The method in brief: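 Viability measured by propidium iodide staining in neutrophils (1 × 10^6/mL) cultured in RPMI 1640. Compounds at final 10, 20, 50 μM were added 1 h before LPS (100 ng/mL). Read-out by cytometry, with 0.1% Triton X-100 as positive control.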

For data set [2], the system named is Neutrophil. In words: Antiinflammatory activity against f-MLP-stimulated human neutrophils assessed as reduction in ROS production incubated for 40 mins measured at intervals of 2 mins by luminol-dependent chemiluminescence assay. Type of data set: functional, cell-based. In short, it runs like this: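 Freshly isolated human neutrophils suspended in HBSS at 2.0 × 10^5/mL and incubated with compounds at final 5, 10, 20 μM, diluted from DMSO stocks. ROS release triggered by f-MLP and read by luminol-dependent chemiluminescence. Quercetin served as positive control. Data as mean ± SEM, ANOVA with Tukey post hoc test.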

In data set [3] the test system is Neutrophil. Put plainly: Antiinflammatory activity against LPS-stimulated human neutrophils assessed as reduction in IL-8 production incubated for 1 hr followed by LPS stimulation measured after 18 to 24 hrs by ELISA. Format: functional, cell-based. The method in brief:
(§1)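 Human neutrophils isolated from buffy coat, 1.0 × 10^6/mL in RPMI 1640 with 10% FBS, 10 mM HEPES, 2 mM L-glutamine. Compounds added from 10 mM DMSO stocks at final 10, 20, 50 μM, 1 h before LPS (100 ng/mL). Culture at 37 °C, 5% CO2. Supernatants taken after 18 h by centrifugation and cytokine measured by ELISA. Quercetin positive control; mean ± SEM, ANOVA with Tukey.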
In general terms: In an ELISA, binding on a coated surface is turned into a signal by an enzyme label.

The subject of data set [4] is Neutrophil. In words: Antiinflammatory activity against LPS-stimulated human neutrophils assessed as reduction in TNFalpha production incubated for 1 hr followed by LPS stimulation measured after 18 to 24 hrs by ELISA. Type of data set: functional, cell-based. In short, it runs like this:
as §1

Structures are written as SMILES.

For orientation: IC50 means the point on the concentration scale where inhibition reaches its midpoint. As to `COc1cc(-c2oc3cc(O)c(OC)c(O)c3c(=O)c2O[C@@H]2O[C@H](CO)[C@H](O)[C@H](O)[C@H]2O)ccc1O`, in data set [1], the Activity result was “Non-Toxic”. The IC50 in data set [2] turned out to be 38.5 µM; in data set [3], 51.9 µM; in data set [4], 16.3 µM.
In the same order, the values of `COc1cc(/C=C/C(=O)OC[C@H]2O[C@@H](Oc3cc4oc(-c5ccc(O)c(O)c5)c(O[C@@H]5O[C@H](CO)[C@H](O)[C@H](O)[C@H]5O)c(=O)c4c(O)c3OC)[C@H](O)[C@@H](O)[C@@H]2O)ccc1O` are “Non-Toxic”, 36.6 µM, 46.7 µM and 23.2 µM.
For `COc1c(O)cc2oc(-c3ccc(O)c(O)c3)c(O[C@@H]3O[C@H](CO)[C@H](O)[C@H](O)[C@H]3O[C@@H]3OC[C@](O)(CO[C@@H]4OC[C@H](O)[C@H](O)[C@H]4O)[C@H]3O)c(=O)c2c1O` the same measures were “Non-Toxic”, 5.4 µM, 24.5 µM and 9.7 µM.
In the same order, the values of `COc1c(O)cc2oc(-c3ccc(O)c(O)c3)c(O[C@@H]3O[C@H](CO)[C@H](O)[C@H](O)[C@H]3O[C@@H]3OC[C@](O)(CO)[C@H]3O)c(=O)c2c1O` are “Non-Toxic”, 7.1 µM, 7.2 µM and 12.8 µM.
With `COc1c(O)cc2oc(-c3ccc(O)c(O)c3)c(O[C@@H]3O[C@H](CO[C@@H]4O[C@H](CO)[C@@H](O)[C@H](O)[C@H]4O)[C@H](O)[C@H](O)[C@H]3O)c(=O)c2c1O`, in data set [1], the Activity entry is “Non-Toxic”. Besides, the figures for the IC50 in data set [2], in data set [3] and in data set [4] were 5.7 µM, 28.9 µM and 9.3 µM, respectively.
`COc1c(O)cc2oc(-c3ccc(O)c(O)c3)c(O[C@@H]3O[C@H](CO[C@@H]4OC[C@H](O)[C@H](O)[C@H]4O)[C@H](O)[C@H](O)[C@H]3O)c(=O)c2c1O`: in data set [1], the Activity entry is recorded as “Non-Toxic”. Besides, the IC50 was found to be 5.7 µM in data set [2] and 25.5 µM in data set [3].
As for `COc1cc(/C=C/C(=O)OC[C@H]2O[C@@H](Oc3cc4oc(-c5ccc(O)c(OC)c5)c(O[C@@H]5O[C@H](CO)[C@H](O)[C@H](O)[C@H]5O)c(=O)c4c(O)c3OC)[C@H](O)[C@@H](O)[C@@H]2O)ccc1O`, in data set [1], the Activity result is “Non-Toxic”. In addition, the half-maximal inhibitory concentration (IC50) in data set [2] turned out to be 6 µM; in data set [4] it was 20.7 µM.
On to `COc1c(O[C@@H]2O[C@H](CO)[C@@H](O)[C@H](O)[C@H]2O)cc2oc(-c3ccc(O)c(O)c3)c(O[C@@H]3O[C@H](CO)[C@H](O)[C@H](O)[C@H]3O)c(=O)c2c1O`, for which the Activity result in data set [1] is reported as “Non-Toxic”. Further, the IC50 amounted to 26.9 µM in data set [2] and 66 µM in data set [3].
As to `COc1cc(-c2oc3cc(O[C@@H]4O[C@H](CO)[C@@H](O)[C@H](O)[C@H]4O)c(OC)c(O)c3c(=O)c2O[C@@H]2O[C@H](CO)[C@H](O)[C@H](O)[C@H]2O)ccc1O`, the Activity result in data set [1] was “Non-Toxic”. Besides, the figures for the IC50 in data set [2], in data set [3] and in data set [4] were 31.5 µM, 25.7 µM and 16.3 µM, respectively.
Regarding `COc1c(O)cc2oc(-c3ccc(O)cc3)c(O[C@@H]3O[C@H](CO)[C@H](O)[C@H](O)[C@H]3O)c(=O)c2c1O`, the IC50 in data set [2] was 15.4 µM; in data set [3], 18.1 µM; in data set [4], 11.7 µM.
In the same order, the values of `COc1c(O)cc2oc(-c3ccc(O)c(O)c3)c(O[C@@H]3O[C@H](CO)[C@H](O)[C@H](O)[C@H]3O)c(=O)c2c1O` are 3.4 µM, 8 µM and 7.7 µM.
In the same order, the values of `O=c1c(O)c(-c2ccc(O)c(O)c2)oc2cc(O)cc(O)c12` [QUERCETIN] are 4.4 µM, 33 µM and 20.4 µM.
